Published values pooled from the literature.
Compare with care: the assays were run in different laboratories.
FPR1: fMet-Leu-Phe receptor (FPR1, Homo sapiens, UniProt P21462)
DNA dC->dU-editing enzyme APOBEC-3B: DNA dC->dU-editing enzyme APOBEC-3B (Homo sapiens, UniProt Q9UH17)
MC4R: Melanocortin receptor 4 (MC4R, Homo sapiens, UniProt P32245)
SLC6A2: Sodium-dependent noradrenaline transporter (SLC6A2, Homo sapiens, UniProt P23975)
NQO2: Ribosyldihydronicotinamide dehydrogenase [quinone] (NQO2, Homo sapiens, UniProt P16083)

Structure (SMILES)	target	assay	system	setting	inhibition [%]
CCCCCCc1cc2c(=O)c(-c3nc4ccccc4n3C)c(C)oc2cc1OC(C)=O	FPR1	calcium signal, antagonist		50 µM	100
CCN1CCN(Cc2ccc(NC(=O)c3ccc(C)c(Oc4ccnc5[nH]ccc45)c3)cc2C(F)(F)F)CC1	Serine/threonine-protein kinase WNK4 (WNK4, Homo sapiens, UniProt Q96J92)	target engagement in cells, inhibitor, chemoproteomics	Huh-7	1 µM	-11.5
Nc1ncnc2c1ncn2C1OC(COP(=O)(O)OP(=O)(O)O)C(O)C1O (centres unmarked)	DNA dC->dU-editing enzyme APOBEC-3B	enzyme activity, inhibitor, fluorescence		100 µM	41.8
COc1ccccc1-c1c(C)oc2cc(OC(=O)c3cccs3)ccc2c1=O	FPR1	calcium signal, antagonist		50 µM	100
O=C1N=C(N2CCCCN2)S/C1=C\c1ccc(F)cc1O	MC4R	ligand displacement, radioligand		10 µM	< 10
COc1ccccc1-c1c(C(F)(F)F)oc2cc(OC(=O)c3ccco3)ccc2c1=O	FPR1	calcium signal, antagonist		50 µM	100
Clc1ccc(C(c2ccccc2)c2nnnn2CCCCN2CCC(Cc3ccc(Cl)c(Cl)c3)CC2)cc1 (centres unmarked)	SLC6A2	transporter uptake, inhibitor	HEK293	1 µM	58.9
CCc1cc2c(=O)c(-c3nc4ccccc4n3C)c(C)oc2cc1OC(C)=O	FPR1	calcium signal, antagonist		50 µM	100
CC(CCC(=O)NCC(=O)O)C1CCC2C3C(O)CC4CC(O)CCC4(C)C3CC(O)C12C (centres unmarked)	DNA dC->dU-editing enzyme APOBEC-3B	enzyme activity, inhibitor, fluorescence		100 µM	23.7
CC(=O)c1nn(CC(=O)N2C[C@H](F)C[C@H]2C(=O)Nc2cccc(Br)n2)c2ccc(-c3cnc(C)nc3)cc12	Plasma kallikrein (KLKB1, Homo sapiens, UniProt P03952)	enzyme activity, inhibitor		10 µM	20.8
Cc1oc2cc(OC(=O)c3ccco3)ccc2c(=O)c1-c1nc2ccccc2n1C	FPR1	calcium signal, antagonist		50 µM	100
Clc1ccc(CC2CCN(CCCCn3nnnc3C(c3ccccc3)c3ccccc3)CC2)cc1Cl	SLC6A2	transporter uptake, inhibitor	HEK293	1 µM	63.9
O=C(c1ccc(F)cc1)N(Cc1ccccc1)C1CCCCC1	Cysteinyl leukotriene receptor 1 (CYSLTR1, Homo sapiens, UniProt Q9Y271)	ligand displacement		10 µM	-7
O=C(O)C1OC(Oc2cc(O)c3c(=O)cc(-c4ccc(O)cc4)oc3c2)C(O)C(O)C1O (centres unmarked)	DNA dC->dU-editing enzyme APOBEC-3B	enzyme activity, inhibitor, fluorescence		100 µM	41.2
c1ccc(CCC2CCN(CCCn3nnnc3C(c3ccccc3)c3ccccc3)CC2)cc1	SLC6A2	transporter uptake, inhibitor	HEK293	1 µM	74.4
Cc1c(COc2c(F)cc(F)cc2F)c2c(n1C)C(=O)C(NCCCN(C)C)=CC2=O	NQO2	cell-free assay, inhibitor		1 µM	73
Clc1ccc(C(c2ccccc2)c2nnnn2CCCCN2CCC(CCCc3ccccc3)CC2)cc1 (centres unmarked)	SLC6A2	transporter uptake, inhibitor	HEK293	1 µM	84.1
Cc1ccc(Nc2nccc(N(C)c3ccc4c(C)n(C)nc4c3)n2)cc1S(N)(=O)=O	Serine/threonine-protein kinase Chk2 (CHEK2, Homo sapiens, UniProt O96017, I157T)	enzyme activity, inhibitor		0.3 µM	-1
Fc1ccc(C(c2ccc(F)cc2)c2nnnn2CCCCN2CCC(Cc3ccc(Cl)c(Cl)c3)CC2)cc1	SLC6A2	transporter uptake, inhibitor	HEK293	1 µM	75.9
CCOC(=O)Oc1ccc2c(=O)c(-c3ccccc3OC)c(C(F)(F)F)oc2c1	FPR1	calcium signal, antagonist		50 µM	80
Clc1ccc(C(c2ccc(Cl)cc2)c2nnnn2CCCCN2CCN(CCCc3ccccc3)CC2)cc1	SLC6A2	transporter uptake, inhibitor	HEK293	1 µM	21.3
COc1cc(/C=C/C(=O)CC(=O)/C=C/c2ccc(O)c(OC)c2)ccc1O	DNA dC->dU-editing enzyme APOBEC-3B	enzyme activity, inhibitor, fluorescence		100 µM	75.2
c1ccc(CCC2CCN(CCCCn3nnnc3C(c3ccccc3)c3ccccc3)CC2)cc1	SLC6A2	transporter uptake, inhibitor	HEK293	1 µM	82.8
Cc1c(COc2c(F)cc(F)cc2F)c2c(n1C)C(=O)C=C(NCCCN)C2=O	NQO2	cell-free assay, inhibitor		1 µM	97
CC/C(=N\NC(=O)NCc1cccc(O)c1)c1ccc(O)c(C)c1O	Fibroblast growth factor receptor 4 (FGFR4, Homo sapiens, UniProt P22455, N535K)	enzyme activity, inhibitor		0.1 µM	3.1
Cc1oc2cc(OC(=O)c3ccco3)ccc2c(=O)c1-c1ccccc1	FPR1	calcium signal, antagonist		50 µM	100
CNC(=O)c1cc(Oc2ccc(NC(=O)Nc3ccc(Cl)c(C(F)(F)F)c3)cc2)ccn1	Serine/threonine-protein kinase Chk2 (CHEK2, Homo sapiens, UniProt O96017, R145W)	enzyme activity, inhibitor		10 µM	0
Clc1ccc(C(c2ccccc2)c2nnnn2CCCN2CCC(CCCc3ccccc3)CC2)cc1 (centres unmarked)	SLC6A2	transporter uptake, inhibitor	HEK293	1 µM	72.8
CC(=O)N[C@H]1CSSC[C@@H](C(=O)N[C@@H](Cc2c[nH]c3ccccc23)C(N)=O)NC(=O)[C@H](Cc2ccccc2)NC(=O)[C@H](CCCNC(=N)N)NC1=O	MC4R	ligand displacement, radioligand		10 µM, 40 min	0
